This passage reports Drug uptake and IC50 results from ChEMBL document CHEMBL1156156, “Conformationally-restricted amino acid analogues bearing a distal sulfonic acid show selective inhibition of system x(c)(-) over the vesicular glutamate transporter” (Bioorg Med Chem Lett, 2010).

Assay [1] concerns the target T1, Cystine/glutamate transporter (Homo sapiens) (UniProt Q9UPY5).
T1 sequence (whole entry): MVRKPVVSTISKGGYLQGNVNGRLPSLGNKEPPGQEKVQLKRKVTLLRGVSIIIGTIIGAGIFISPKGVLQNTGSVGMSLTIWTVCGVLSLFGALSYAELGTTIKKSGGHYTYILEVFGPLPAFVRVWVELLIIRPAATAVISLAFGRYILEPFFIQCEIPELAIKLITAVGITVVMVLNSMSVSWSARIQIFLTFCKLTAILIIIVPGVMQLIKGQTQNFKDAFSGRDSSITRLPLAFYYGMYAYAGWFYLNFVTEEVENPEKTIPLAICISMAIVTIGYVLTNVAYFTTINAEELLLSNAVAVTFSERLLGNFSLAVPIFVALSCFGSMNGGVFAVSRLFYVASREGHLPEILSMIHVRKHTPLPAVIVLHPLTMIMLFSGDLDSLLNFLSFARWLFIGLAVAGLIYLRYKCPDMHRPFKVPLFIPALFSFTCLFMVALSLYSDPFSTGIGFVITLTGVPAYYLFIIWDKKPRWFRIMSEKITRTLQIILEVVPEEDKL
The experiment in a line: Inhibition of amino acid transport system xc- in human SNB19 cells assessed as [3H]L-glutamate uptake at 500 uM after 24 hrs by liquid scintillation counting. The conditions noted are these: SNB-19. The format is cell-based. An outline of the steps: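 Uptake begun by adding ³H-L-glutamate (100 μM) with inhibitor (500 μM) to the wells and run for 5 min. Wells rinsed three times with 0°C HBHS, and cells lysed in 0.4 M NaOH for 24 h. A 200 μl aliquot was acidified with acetic acid and radioactivity counted against background.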

The species named for assay [2] is Rattus norvegicus. The experiment in a line: Inhibition of VGLUT in rat brain synaptic vesicles assessed as [3H]L-glutamate uptake at 5 mM after 24 hrs by liquid scintillation counting. Type of assay: tissue-based. In a few lines: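 Vesicular uptake used 250 μM L-glutamate as substrate, with inhibitor at 5 mM.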
The target in assay [3] is T2, Cystine/glutamate transporter (Homo sapiens, UniProt Q9UPY5).
T2 sequence (Q9UPY5 whole entry): T1 sequence (whole entry)
The experiment in a line: Inhibition of amino acid transport system xc-. An outline of the steps:
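Cells were given 100 μM ³H-L-glutamate plus 500 μM inhibitor, and uptake ran for 5 min. Wells were rinsed three times with 0°C HBHS, and cells were lysed in 0.4 M NaOH for 24 h. Acetic acid was added to a lysate aliquot, and radioactivity was counted against background.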

A short description of assay [4]: Inhibition of VGLUT.

In the case of `N[C@@H](CS)C(=O)O`, the Drug uptake in assay [1] was found to be 22%.

`NC(C(=O)O)c1csc2ccccc12` (stereo unspecified): the Drug uptake was 53% in assay [1] and 31% in assay [2].

Take `NC(C(=O)O)c1ccc(Br)s1` (stereo unspecified): the Drug uptake in assay [1] stood at 83%; in assay [2], 37%.

Turning to `N[C@@H](C(=O)O)c1ccc(S(=O)(=O)O)s1`, the Drug uptake in assay [1] was 55%; in assay [2], 104%.

`Cc1c(C(=O)O)sc(N)c1C(=O)O`: the figures for the Drug uptake in assay [1] and in assay [2] were 57% and 44%, respectively.

Consider `NC(C(=O)O)c1c[nH]cn1` (stereo unspecified), for which the Drug uptake in assay [1] is 96%; in assay [2], 95%.

In assay [3], `N[C@H](C(=O)O)c1ccc(C(=O)O)cc1` registered an IC50 of 5 µM.

For the molecule `NC(C(=O)O)c1ccc(S(=O)(=O)O)s1` (stereo unspecified), the Drug uptake in assay [1] came to 26%; in assay [2], 81%.

In the case of `N[C@H](C(=O)O)c1ccc(S(=O)(=O)O)s1`, the Drug uptake in assay [1] is 32%; in assay [2], 92%.

`NC(C(=O)O)c1ccc(-c2cccs2)s1` (stereo unspecified): the Drug uptake in assay [1] is 69%; in assay [2], 53%.

As to `Cc1cc(C(N)C(=O)O)sc1C` (stereo unspecified), the Drug uptake in assay [1] worked out at 73%; in assay [2], 57%.

In assay [3], `N[C@@H](COS(=O)(=O)O)C(=O)O` showed an IC50 of 26 µM.

Take `N[C@H](Cc1ccc(S(=O)(=O)O)cc1)C(=O)O`: the values for the Drug uptake in assay [1] and in assay [2] were 101% and 102%, respectively.

Consider `N[C@@H](Cc1ccc(S(=O)(=O)O)cc1)C(=O)O`, for which the Drug uptake in assay [1] was determined as 90%; in assay [2] it was 131%.

On to `CC(N)(Cc1ccc(S(=O)(=O)O)cc1)C(=O)O` (stereo unspecified), for which the Drug uptake is 106% in assay [1] and 98% in assay [2].

As to `Cc1csc(C(=O)O)c1N`, the Drug uptake in assay [1] turned out to be 83%; in assay [2] it was 91%.

Take `N[C@@H](CCS(=O)(=O)O)C(=O)O`: in assay [3], the 50% inhibitory concentration (IC50) came to 35 µM.

Take `N[C@H](C(=O)O)c1ccc(S(=O)(=O)O)cc1`: the Drug uptake in assay [1] turned out to be 55%; in assay [2], 105%.

In the case of `N[C@@H](C(=O)O)c1ccc(S(=O)(=O)O)cc1`, the results for the Drug uptake in assay [1] and in assay [2] were 98% and 108%, respectively.

As for `NC(C(=O)O)c1ccc(-c2ccc(C(=O)O)cc2)cc1` (stereo unspecified), the Drug uptake in assay [1] amounted to 27%; in assay [2], 75%.

In the case of `Nc1c(/N=N/c2ccc(-c3ccc(/N=N/c4cc(S(=O)(=O)O)c5ccccc5c4N)cc3)cc2)cc(S(=O)(=O)O)c2ccccc12`, the Drug uptake in assay [2] was determined as 31%.

In the case of `NC(Cc1ccc(Br)cc1S(=O)(=O)O)C(=O)O` (stereo unspecified), the Drug uptake in assay [1] was determined as 83%; in assay [2], 77%.

In turn, `Cc1cc(-c2ccc(/N=N/c3c(S(=O)(=O)O)cc4cc(S(=O)(=O)O)cc(N)c4c3O)c(C)c2)ccc1/N=N/c1c(S(=O)(=O)O)cc2cc(S(=O)(=O)O)cc(N)c2c1O` [TRYPAN BLUE] displayed an IC50 in assay [4] of 0.05 µM.

In turn, `N[C@@H](Cn1oc(=O)[nH]c1=O)C(=O)O` [QUISQUALATE] came in with a half-inhibitory concentration (IC50) in assay [3] of 5 µM. This lies in the single-digit micromolar range.
